Laboratory results: ChEMBL document CHEMBL4689842, “EUbOPEN Chemogenomics Library wave 1” (2021)

Tested on: HEK-293T
Assay: Multiplex assay against HEK293T;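 for Population Tubulin-Different-Phenotype (%): share of the cells with healthy nuclei that show this phenotype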
Assay type: toxicity, cell-based
Details: human
Procedure, shortened: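 Four dyes were applied at seeding to live cells: Hoechst33342, BioTracker Green Microtubule Cytoskeleton Dye, MitoTracker Red and Annexin V Alexa Fluor 680. Imaging after compound addition used a CQ1 microscope at 37°C and 5% CO2. CellPathfinder machine-learning gating then sorted cells into Hoechst high-intensity objects or normal cells, normal cells into healthy, pyknosed or fragmented nuclei, and pyknosed cells into mitotic or apoptotic, with tubulin, mitochondrial-mass and membrane-permeability phenotypes given as per cents of healthy-nucleus cells.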

[1] = 12 h, 1 µM, compound concentration 1 uM, replicate 1
[2] = 12 h, 1 µM, compound concentration 1 uM, replicate 2
[3] = 12 h, 10 µM, compound concentration 10 uM, replicate 1
[4] = 12 h, 10 µM, compound concentration 10 uM, replicate 2
[5] = 24 h, 1 µM, compound concentration 1 uM, replicate 1
[6] = 24 h, 1 µM, compound concentration 1 uM, replicate 2
[7] = 24 h, 10 µM, compound concentration 10 uM, replicate 1
[8] = 24 h, 10 µM, compound concentration 10 uM, replicate 2
[9] = 48 h, 1 µM, compound concentration 1 uM, replicate 1
[10] = 48 h, 1 µM, compound concentration 1 uM, replicate 2
[11] = 48 h, 10 µM, compound concentration 10 uM, replicate 1
[12] = 48 h, 10 µM, compound concentration 10 uM, replicate 2

O=c1[nH]c2ccccc2n1C1CCN(Cc2ccc(-c3[nH]c4cc5ncnc5cc4nc3-c3ccccc3)cc2)CC1
Population Apoptotic (%) [1]: 16%
Population Fragmented Nuclei (%) [1]: 13%
Population Healthy Nuclei (%) [1]: 69%
Population Hoechst High Intensity Objects (%) [1]: 7%
Population Membrane Permeable-Phenotype (%) [1]: 7%
Population Mitochondria Different-Phenotype (%) [1]: 3%
Population Mitotic Cells (%) [1]: 83%
Population Normal (%) [1]: 92%
Population Pyknosed Nuclei (%) [1]: 16%
Population Tubulin-Different-Phenotype (%) [1]: 6%
Total Cell Count [1]: 646
Population Apoptotic (%) [2]: 10%
Population Fragmented Nuclei (%) [2]: 5%
Population Healthy Nuclei (%) [2]: 89%
Population Hoechst High Intensity Objects (%) [2]: 2%
Population Membrane Permeable-Phenotype (%) [2]: 5%
Population Mitochondria Different-Phenotype (%) [2]: 23%
Population Mitotic Cells (%) [2]: 90%
Population Normal (%) [2]: 97%
Population Pyknosed Nuclei (%) [2]: 5%
Population Tubulin-Different-Phenotype (%) [2]: 43%
Total Cell Count [2]: 1621
Population Apoptotic (%) [3]: 38%
Population Fragmented Nuclei (%) [3]: 10%
Population Healthy Nuclei (%) [3]: 50%
Population Hoechst High Intensity Objects (%) [3]: 20%
Population Membrane Permeable-Phenotype (%) [3]: 22%
Population Mitochondria Different-Phenotype (%) [3]: 40%
Population Mitotic Cells (%) [3]: 61%
Population Normal (%) [3]: 79%
Population Pyknosed Nuclei (%) [3]: 39%
Population Tubulin-Different-Phenotype (%) [3]: 91%
Total Cell Count [3]: 661
Population Apoptotic (%) [4]: 24%
Population Fragmented Nuclei (%) [4]: 2%
Population Healthy Nuclei (%) [4]: 71%
Population Hoechst High Intensity Objects (%) [4]: 13%
Population Membrane Permeable-Phenotype (%) [4]: 13%
Population Mitochondria Different-Phenotype (%) [4]: 51%
Population Mitotic Cells (%) [4]: 75%
Population Normal (%) [4]: 86%
Population Pyknosed Nuclei (%) [4]: 25%
Population Tubulin-Different-Phenotype (%) [4]: 86%
Total Cell Count [4]: 974
Population Apoptotic (%) [5]: 11%
Population Fragmented Nuclei (%) [5]: 14%
Population Hoechst High Intensity Objects (%) [5]: 6%
Population Membrane Permeable-Phenotype (%) [5]: 17%
Population Mitochondria Different-Phenotype (%) [5]: 3%
Population Mitotic Cells (%) [5]: 88%
Population Normal (%) [5]: 93%
Population Pyknosed Nuclei (%) [5]: 5%
Population Tubulin-Different-Phenotype (%) [5]: 14%
Total Cell Count [5]: 776
Population Apoptotic (%) [6]: 7%
Population Fragmented Nuclei (%) [6]: 17%
Population Healthy Nuclei (%) [6]: 79%
Population Hoechst High Intensity Objects (%) [6]: 4%
Population Membrane Permeable-Phenotype (%) [6]: 14%
Population Mitochondria Different-Phenotype (%) [6]: 6%
Population Mitotic Cells (%) [6]: 92%
Population Normal (%) [6]: 95%
Population Pyknosed Nuclei (%) [6]: 3%
Population Tubulin-Different-Phenotype (%) [6]: 52%
Total Cell Count [6]: 2517
Population Apoptotic (%) [7]: 54%
Population Fragmented Nuclei (%) [7]: 12%
Population Healthy Nuclei (%) [7]: 56%
Population Hoechst High Intensity Objects (%) [7]: 31%
Population Membrane Permeable-Phenotype (%) [7]: 9%
Population Mitochondria Different-Phenotype (%) [7]: 70%
Population Mitotic Cells (%) [7]: 45%
Population Normal (%) [7]: 68%
Population Pyknosed Nuclei (%) [7]: 31%
Population Tubulin-Different-Phenotype (%) [7]: 83%
Total Cell Count [7]: 612
Population Apoptotic (%) [8]: 28%
Population Fragmented Nuclei (%) [8]: 2%
Population Healthy Nuclei (%) [8]: 71%
Population Hoechst High Intensity Objects (%) [8]: 23%
Population Membrane Permeable-Phenotype (%) [8]: 6%
Population Mitochondria Different-Phenotype (%) [8]: 67%
Population Mitotic Cells (%) [8]: 71%
Population Normal (%) [8]: 76%
Population Pyknosed Nuclei (%) [8]: 26%
Population Tubulin-Different-Phenotype (%) [8]: 72%
Total Cell Count [8]: 883

CC(C)(C)NC[C@H](O)COc1nsnc1N1CCOCC1 [TIMOLOL]
Population Apoptotic (%) [1]: 47%
Population Fragmented Nuclei (%) [1]: 10%
Population Healthy Nuclei (%) [1]: 39%
Population Hoechst High Intensity Objects (%) [1]: 14%
Population Membrane Permeable-Phenotype (%) [1]: 4%
Population Mitochondria Different-Phenotype (%) [1]: 77%
Population Mitotic Cells (%) [1]: 52%
Population Normal (%) [1]: 85%
Population Pyknosed Nuclei (%) [1]: 50%
Population Tubulin-Different-Phenotype (%) [1]: 36%
Total Cell Count [1]: 281
Population Apoptotic (%) [2]: 12%
Population Fragmented Nuclei (%) [2]: 5%
Population Healthy Nuclei (%) [2]: 48%
Population Hoechst High Intensity Objects (%) [2]: 3%
Population Membrane Permeable-Phenotype (%) [2]: 8%
Population Mitochondria Different-Phenotype (%) [2]: 19%
Population Mitotic Cells (%) [2]: 87%
Population Normal (%) [2]: 96%
Population Pyknosed Nuclei (%) [2]: 45%
Population Tubulin-Different-Phenotype (%) [2]: 22%
Total Cell Count [2]: 280
Population Apoptotic (%) [3]: 55%
Population Fragmented Nuclei (%) [3]: 9%
Population Healthy Nuclei (%) [3]: 40%
Population Hoechst High Intensity Objects (%) [3]: 13%
Population Membrane Permeable-Phenotype (%) [3]: 2%
Population Mitochondria Different-Phenotype (%) [3]: 87%
Population Mitotic Cells (%) [3]: 44%
Population Normal (%) [3]: 86%
Population Pyknosed Nuclei (%) [3]: 49%
Population Tubulin-Different-Phenotype (%) [3]: 53%
Total Cell Count [3]: 293
Population Apoptotic (%) [4]: 8%
Population Fragmented Nuclei (%) [4]: 3%
Population Healthy Nuclei (%) [4]: 50%
Population Hoechst High Intensity Objects (%) [4]: 3%
Population Membrane Permeable-Phenotype (%) [4]: 4%
Population Mitochondria Different-Phenotype (%) [4]: 23%
Population Mitotic Cells (%) [4]: 91%
Population Normal (%) [4]: 96%
Population Pyknosed Nuclei (%) [4]: 46%
Population Tubulin-Different-Phenotype (%) [4]: 17%
Total Cell Count [4]: 261
Population Apoptotic (%) [5]: 49%
Population Fragmented Nuclei (%) [5]: 8%
Population Healthy Nuclei (%) [5]: 43%
Population Hoechst High Intensity Objects (%) [5]: 12%
Population Membrane Permeable-Phenotype (%) [5]: 1%
Population Mitochondria Different-Phenotype (%) [5]: 58%
Population Mitotic Cells (%) [5]: 50%
Population Normal (%) [5]: 87%
Population Pyknosed Nuclei (%) [5]: 47%
Population Tubulin-Different-Phenotype (%) [5]: 41%
Total Cell Count [5]: 293
Population Apoptotic (%) [6]: 8%
Population Fragmented Nuclei (%) [6]: 7%
Population Healthy Nuclei (%) [6]: 67%
Population Hoechst High Intensity Objects (%) [6]: 1%
Population Membrane Permeable-Phenotype (%) [6]: 11%
Population Mitochondria Different-Phenotype (%) [6]: 12%
Population Mitotic Cells (%) [6]: 91%
Population Normal (%) [6]: 98%
Population Pyknosed Nuclei (%) [6]: 24%
Population Tubulin-Different-Phenotype (%) [6]: 30%
Total Cell Count [6]: 363
Population Apoptotic (%) [7]: 44%
Population Fragmented Nuclei (%) [7]: 6%
Population Healthy Nuclei (%) [7]: 57%
Population Hoechst High Intensity Objects (%) [7]: 12%
Population Membrane Permeable-Phenotype (%) [7]: 2%
Population Mitochondria Different-Phenotype (%) [7]: 70%
Population Mitotic Cells (%) [7]: 55%
Population Normal (%) [7]: 87%
Population Pyknosed Nuclei (%) [7]: 35%
Population Tubulin-Different-Phenotype (%) [7]: 40%
Total Cell Count [7]: 360
Population Apoptotic (%) [8]: 8%
Population Fragmented Nuclei (%) [8]: 3%
Population Healthy Nuclei (%) [8]: 71%
Population Hoechst High Intensity Objects (%) [8]: 3%
Population Membrane Permeable-Phenotype (%) [8]: 4%
Population Mitochondria Different-Phenotype (%) [8]: 17%
Population Mitotic Cells (%) [8]: 91%
Population Normal (%) [8]: 96%
Population Pyknosed Nuclei (%) [8]: 24%
Population Tubulin-Different-Phenotype (%) [8]: 18%
Total Cell Count [8]: 355
Population Apoptotic (%) [9]: 52%
Population Fragmented Nuclei (%) [9]: 18%
Population Healthy Nuclei (%) [9]: 46%
Population Hoechst High Intensity Objects (%) [9]: 10%
Population Membrane Permeable-Phenotype (%) [9]: 6%
Population Mitochondria Different-Phenotype (%) [9]: 23%
Population Mitotic Cells (%) [9]: 47%
Population Normal (%) [9]: 89%
Population Pyknosed Nuclei (%) [9]: 34%
Population Tubulin-Different-Phenotype (%) [9]: 33%
Total Cell Count [9]: 373
Population Apoptotic (%) [10]: 16%
Population Fragmented Nuclei (%) [10]: 5%
Population Healthy Nuclei (%) [10]: 82%
Population Hoechst High Intensity Objects (%) [10]: 2%
Population Mitochondria Different-Phenotype (%) [10]: 3%
Population Mitotic Cells (%) [10]: 83%
Population Normal (%) [10]: 97%
Population Pyknosed Nuclei (%) [10]: 12%
Population Tubulin-Different-Phenotype (%) [10]: 25%
Total Cell Count [10]: 733
Population Apoptotic (%) [11]: 42%
Population Fragmented Nuclei (%) [11]: 12%
Population Healthy Nuclei (%) [11]: 65%
Population Hoechst High Intensity Objects (%) [11]: 5%
Population Membrane Permeable-Phenotype (%) [11]: 0%
Population Mitochondria Different-Phenotype (%) [11]: 23%
Population Mitotic Cells (%) [11]: 57%
Population Normal (%) [11]: 94%
Population Pyknosed Nuclei (%) [11]: 22%
Population Tubulin-Different-Phenotype (%) [11]: 20%
Total Cell Count [11]: 545
Population Apoptotic (%) [12]: 6%
Population Fragmented Nuclei (%) [12]: 7%
Population Healthy Nuclei (%) [12]: 85%
Population Hoechst High Intensity Objects (%) [12]: 2%
Population Membrane Permeable-Phenotype (%) [12]: 2%
Population Mitochondria Different-Phenotype (%) [12]: 4%
Population Mitotic Cells (%) [12]: 93%
Population Normal (%) [12]: 97%
Population Pyknosed Nuclei (%) [12]: 7%
Population Tubulin-Different-Phenotype (%) [12]: 17%
Total Cell Count [12]: 660
